From ChEMBL document CHEMBL4396903, “Chain-Shortened Myostatin Inhibitory Peptides Improve Grip Strength in Mice” (ACS Med Chem Lett, 2019)
Active and inactive are the calls of the source. No cut-off for these calls is given here. Square brackets hold non-standard residues; d marks the D form. Peptide text beside a SMILES is read from it. * marks the point of attachment. Acetyl(2-naphthyloxy) = O=C(COc1ccc2ccccc2c1)*; Chg = N[C@H](C(=O)O)C1CCCCC1

Assays:
Mus musculus [1] = test: In vivo induction of muscular hypertrophy in mdx mouse assessed as increase in muscle function at 30 nmol, im administered on 0 and 14 day and measured on day 42 by grip strength meter method relative to control; format: functional
Mus musculus [2] = test: In vivo induction of muscular hypertrophy in mdx mouse assessed as increase in weight of TA muscles at 30 nmol, im administered on 0 and 14 day and measured on day 42 by relative to control; format: functional
Mus musculus [3] = test: In vivo induction of muscular hypertrophy in mdx mouse assessed as hind limb strength at 30 nmol, im administered on 0 and 14 day and measured on day 42 by grip strength meter method (reference value: 4.41 +/- 0.31 Kg); format: functional
[4] = biological target: Growth/differentiation factor 8 (Homo sapiens) (UniProt O14793); test: Inhibition of myostatin (unknown origin) expressed in HEK293 cells at 0.3 uM incubated for 4 hrs by dual luciferase reporter gene assay; format: cell-based
Chain of Growth/differentiation factor 8 (Homo sapiens) (O14793 267-375 limits assumed): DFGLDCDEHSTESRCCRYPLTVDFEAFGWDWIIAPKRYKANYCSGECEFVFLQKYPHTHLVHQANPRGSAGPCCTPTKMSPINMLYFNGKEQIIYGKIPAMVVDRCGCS
Method in brief: (§1)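 Luciferase reporter assay of myostatin inhibition in HEK293 cells. Peptides were prepared as 3 mM DMSO stocks, then tested at a single final concentration (10, 3 or 0.3 μM). Results are given as mean ± SD (n = 3).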

Mus musculus [5] = test: In vivo induction of muscular hypertrophy in im dosed C57BL/6 mouse assessed as increase in gastrocnemius muscle fiber size administered on 0 and 14 day and measured on day 42 by hematoxylin and eosin staining based assay; format: functional, organism-based
[6] = biological target: Growth/differentiation factor 8 (Homo sapiens) (UniProt O14793); test: Inhibition of myostatin (unknown origin) expressed in HEK293 cells at 10 uM incubated for 4 hrs by dual luciferase reporter gene assay; format: cell-based; method in brief: as §1
Mus musculus [7] = test: In vivo induction of muscular hypertrophy in im dosed mdx mouse assessed as increase in gastrocnemius muscle fiber size administered on 0 and 14 day and measured on day 42 by hematoxylin and eosin staining based assay; format: functional, organism-based
Method in brief: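 Male mdx mice aged 5 weeks received intramuscular injections, with saline-injected controls. Gastrocnemius fiber size was assessed histologically by hematoxylin and eosin staining.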

CC[C@H](C)[C@H](NC(=O)[C@H](CCC(N)=O)NC(=O)[C@@H](NC(=O)[C@H](CCCCN)NC(=O)[C@@H](NC(=O)[C@@H](Cc1c[nH]c2ccccc12)NC(=O)[C@H](CCCNC(=N)N)NC(=O)[C@@H](NC(=O)[C@H](Cc1ccc(O)cc1)NC(=O)[C@@H](N)Cc1c[nH]c2ccccc12)[C@@H](C)CC)[C@@H](C)CC)C1CCCCC1)C(=O)N[C@@H](Cc1c[nH]c2ccccc12)C(=O)N[C@@H](CO)C(=O)N[C@@H](CCCCN)C(=O)N[C@H](C(=O)N[C@@H](CCCNC(=N)N)C(=O)N[C@@H](CC(C)C)C(N)=O)C1CCCCC1
Activity (Mus musculus [1]): 130% | Activity (Mus musculus [2]): 114% | Activity (Mus musculus [3]): 5.92 kg/kg

CC[C@H](C)[C@H](NC(=O)[C@H](CCC(N)=O)NC(=O)[C@@H](NC(=O)[C@H](CCCCN)NC(=O)[C@@H](NC(=O)[C@H](Cc1c[nH]c2ccccc12)NC(=O)[C@H](CCCNC(=N)N)NC(=O)[C@@H](NC(=O)[C@H](Cc1ccc(O)cc1)NC(=O)[C@@H](N)Cc1c[nH]c2ccccc12)[C@@H](C)CC)[C@@H](C)CC)C1CCCCC1)C(=O)N[C@@H](Cc1c[nH]c2ccccc12)C(=O)N[C@@H](CO)C(=O)N[C@@H](CCCCN)C(=O)N[C@H](C(=O)N[C@@H](CCCNC(=N)N)C(=O)N[C@@H](CC(C)C)C(N)=O)C1CCCCC1
inhibition [4]: Active

CC[C@H](C)[C@H](NC(=O)[C@H](CCC(N)=O)NC(=O)[C@@H](NC(=O)[C@H](CCCCN)NC(=O)[C@@H](NC(=O)[C@H](Cc1c[nH]c2ccccc12)NC(=O)[C@H](CCCNC(=N)N)NC(=O)[C@@H](NC(=O)[C@H](Cc1ccc(O)cc1)NC(=O)[C@@H](N)Cc1c[nH]c2ccccc12)[C@@H](C)CC)[C@@H](C)CC)[C@@H](C)CC)C(=O)N[C@@H](Cc1c[nH]c2ccccc12)C(=O)N[C@@H](CO)C(=O)N[C@@H](CCCCN)C(=O)N[C@H](C(=O)N[C@@H](CCCNC(=N)N)C(=O)N[C@@H](CC(C)C)C(N)=O)C1CCCCC1 (H-WYIRWIKIQIWSK[Chg]RL-NH2)
inhibition [4]: Active

CC[C@H](C)[C@H](NC(=O)[C@H](CCC(N)=O)NC(=O)[C@@H](NC(=O)[C@H](CCCCN)NC(=O)[C@@H](NC(=O)[C@H](Cc1c[nH]c2ccccc12)NC(=O)[C@H](CCCNC(=N)N)NC(=O)[C@@H](NC(=O)[C@H](Cc1ccc(O)cc1)NC(=O)[C@@H](N)Cc1c[nH]c2ccccc12)[C@@H](C)CC)[C@@H](C)CC)C1CCCCC1)C(=O)N[C@@H](Cc1c[nH]c2ccccc12)C(=O)N[C@@H](CO)C(=O)N[C@@H](CCCCN)C(=O)N[C@@H](CC(C)C)C(=O)N[C@@H](CCCNC(=N)N)C(=O)N[C@@H](CC(C)C)C(N)=O (H-WYIRWIK[Chg]QIWSKLRL-NH2)
inhibition [4]: Active

CC[C@H](C)[C@H](NC(=O)[C@H](CCCNC(=N)N)NC(=O)[C@H](CO)NC(=O)[C@H](Cc1ccc(O)cc1)NC(=O)[C@H](CCCNC(=N)N)NC(=O)[C@@H](NC(=O)[C@H](CC(N)=O)NC(=O)[C@H](CCC(N)=O)NC(=O)[C@H](CCCNC(=N)N)NC(=O)COc1ccc2ccccc2c1)[C@@H](C)O)C(=O)N[C@@H](CCC(=O)O)C(=O)N[C@@H](Cc1c[nH]c2ccccc12)C(=O)N[C@H](C(=O)N[C@@H](CCCCN)C(=O)N[C@H](C(=O)N[C@@H](CCC(N)=O)C(=O)N[C@H](C(=O)N[C@H](C(=O)N[C@@H](CO)C(=O)N[C@@H](CCCCN)C(=O)N[C@@H](CC(C)C)C(=O)N[C@@H](CCCNC(=N)N)C(=O)N[C@@H](CC(C)C)C(N)=O)[C@@H](C)CC)[C@@H](C)CC)[C@@H](C)CC)[C@@H](C)CC ({Acetyl(2-naphthyloxy)}-RQNTRYSRIEWIKIQIISKLRL-NH2)
Activity (Mus musculus [5]): Active

H-SRIEAIKIQILSKLRL-NH2
inhibition [6]: inactive

H-SRIEWIKIQIISKLRL-NH2
inhibition [6]: Active

H-SRIEWIKIQIWSKLRL-NH2
inhibition [6]: Active

H-WYFRWIKIQIWSKLRL-NH2
inhibition [4]: Active

H-WYIEAIKIQILSKLRL-NH2
inhibition [6]: Active

H-WYIRWIKIQFWSKLRL-NH2
inhibition [4]: Active

H-WYIRWIKIQIWSKLRL-NH2
Activity (Mus musculus [5]): Active | inhibition [4]: Active | Activity (Mus musculus [7]): Active
